Test results reported in ChEMBL document CHEMBL4819068, “Novel potent bifunctional carboxylesterase inhibitors based on a polyfluoroalkyl-2-imino-1,3-dione scaffold” (Eur J Med Chem, 2021).

How the values were obtained:
[1] = target: T1, Liver carboxylesterase (Sus scrofa, UniProt Q29550); assay: Inhibition of porcine liver carboxylesterase using 4-NPA as substrate preincubated for 10 mins followed by substrate addition by spectrophotometric analysis; assay type: tissue-based
T1 sequence (Q29550 whole entry): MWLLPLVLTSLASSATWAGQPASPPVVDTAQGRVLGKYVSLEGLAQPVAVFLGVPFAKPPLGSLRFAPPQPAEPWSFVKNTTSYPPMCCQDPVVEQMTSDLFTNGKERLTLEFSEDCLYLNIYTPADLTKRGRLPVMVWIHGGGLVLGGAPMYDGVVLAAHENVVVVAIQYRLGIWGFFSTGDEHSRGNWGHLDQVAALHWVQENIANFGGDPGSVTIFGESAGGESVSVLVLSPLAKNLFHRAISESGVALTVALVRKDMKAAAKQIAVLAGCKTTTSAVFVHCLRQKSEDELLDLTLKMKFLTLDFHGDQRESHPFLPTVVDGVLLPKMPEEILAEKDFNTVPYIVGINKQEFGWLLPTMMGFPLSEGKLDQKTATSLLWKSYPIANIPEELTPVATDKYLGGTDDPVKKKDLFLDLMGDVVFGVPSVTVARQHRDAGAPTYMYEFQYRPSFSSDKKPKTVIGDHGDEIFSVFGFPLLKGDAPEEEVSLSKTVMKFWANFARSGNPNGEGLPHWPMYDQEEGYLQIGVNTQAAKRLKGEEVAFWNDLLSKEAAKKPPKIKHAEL
Outline: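 Porcine liver CES, 0.02 unit/mL, in 0.1 M K/Na phosphate pH 8.0, 25 °C; compound in DMSO (2% v/v final) preincubated 10 min, then 1 mM 4-nitrophenyl acetate; 4-nitrophenol read at 405 nm, enzyme-free blanks. Screening at 20 μM in three separate experiments; IC50 from eight concentrations between 10^-12 and 10^-4 M, residual activity relative to inhibitor-free control.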

[2] = target: Acetylcholinesterase (Homo sapiens, UniProt P22303); assay: Inhibition of human erythrocyte AChE using acetylthiocholine iodide as substrate preincubated for 10 mins followed by substrate addition by Ellman's method
Chain of Acetylcholinesterase (P22303 whole entry): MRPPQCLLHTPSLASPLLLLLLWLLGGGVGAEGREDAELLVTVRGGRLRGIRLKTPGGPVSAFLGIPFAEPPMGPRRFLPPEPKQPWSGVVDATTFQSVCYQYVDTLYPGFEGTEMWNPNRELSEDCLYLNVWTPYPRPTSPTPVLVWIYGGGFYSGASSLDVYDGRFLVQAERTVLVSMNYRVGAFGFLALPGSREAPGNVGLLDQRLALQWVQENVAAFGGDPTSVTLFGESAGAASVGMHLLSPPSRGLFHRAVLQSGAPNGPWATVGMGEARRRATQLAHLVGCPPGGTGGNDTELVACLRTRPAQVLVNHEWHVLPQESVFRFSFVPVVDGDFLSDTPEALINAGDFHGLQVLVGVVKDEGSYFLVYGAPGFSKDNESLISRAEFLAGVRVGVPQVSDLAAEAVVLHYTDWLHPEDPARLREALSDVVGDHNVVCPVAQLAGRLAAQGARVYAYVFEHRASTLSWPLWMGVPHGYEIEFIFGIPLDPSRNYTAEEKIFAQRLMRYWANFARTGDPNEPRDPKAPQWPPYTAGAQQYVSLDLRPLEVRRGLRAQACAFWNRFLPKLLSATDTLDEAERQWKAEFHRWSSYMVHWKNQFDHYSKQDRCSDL

[3] = target: Cholinesterase (Equus caballus, UniProt P81908); assay: Inhibition of equine serum BuChE using […] as substrate preincubated for 10 mins followed by substrate addition by Ellman's method
Chain of Cholinesterase (P81908 whole entry): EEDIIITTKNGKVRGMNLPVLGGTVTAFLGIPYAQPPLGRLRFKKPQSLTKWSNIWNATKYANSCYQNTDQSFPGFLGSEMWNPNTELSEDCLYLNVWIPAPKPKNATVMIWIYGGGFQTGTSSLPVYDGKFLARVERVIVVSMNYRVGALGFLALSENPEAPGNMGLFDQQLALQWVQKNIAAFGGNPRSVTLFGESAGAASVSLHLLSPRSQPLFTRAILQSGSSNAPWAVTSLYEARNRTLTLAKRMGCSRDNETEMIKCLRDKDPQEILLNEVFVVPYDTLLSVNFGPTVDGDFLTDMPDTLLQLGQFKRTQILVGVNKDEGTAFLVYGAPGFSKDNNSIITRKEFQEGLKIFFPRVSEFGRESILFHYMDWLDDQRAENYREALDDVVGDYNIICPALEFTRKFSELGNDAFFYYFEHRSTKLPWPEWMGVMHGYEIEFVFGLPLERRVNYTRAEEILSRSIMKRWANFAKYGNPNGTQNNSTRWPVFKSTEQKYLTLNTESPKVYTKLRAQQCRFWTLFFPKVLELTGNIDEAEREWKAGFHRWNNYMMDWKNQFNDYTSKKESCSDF

[4] = Antioxidant activity assessed as trolox equivalent of ABTS radical cation scavenging activity incubated for 24 hrs by UV-Vis spectrophotometric analysis; assay type: functional
[5] = Antioxidant activity assessed as decrease in ABTS radical cation scavenging activity incubated for 24 hrs by UV-Vis spectrophotometric analysis; assay type: functional
[6] = target: T2, Liver carboxylesterase 1 (Homo sapiens, UniProt P23141); assay: Inhibition of human recombinant CES1 expressed in baculovirus infected BTI insect cells using 4-NPA as substrate by spectrophotometric analysis
T2 sequence (P23141 whole entry): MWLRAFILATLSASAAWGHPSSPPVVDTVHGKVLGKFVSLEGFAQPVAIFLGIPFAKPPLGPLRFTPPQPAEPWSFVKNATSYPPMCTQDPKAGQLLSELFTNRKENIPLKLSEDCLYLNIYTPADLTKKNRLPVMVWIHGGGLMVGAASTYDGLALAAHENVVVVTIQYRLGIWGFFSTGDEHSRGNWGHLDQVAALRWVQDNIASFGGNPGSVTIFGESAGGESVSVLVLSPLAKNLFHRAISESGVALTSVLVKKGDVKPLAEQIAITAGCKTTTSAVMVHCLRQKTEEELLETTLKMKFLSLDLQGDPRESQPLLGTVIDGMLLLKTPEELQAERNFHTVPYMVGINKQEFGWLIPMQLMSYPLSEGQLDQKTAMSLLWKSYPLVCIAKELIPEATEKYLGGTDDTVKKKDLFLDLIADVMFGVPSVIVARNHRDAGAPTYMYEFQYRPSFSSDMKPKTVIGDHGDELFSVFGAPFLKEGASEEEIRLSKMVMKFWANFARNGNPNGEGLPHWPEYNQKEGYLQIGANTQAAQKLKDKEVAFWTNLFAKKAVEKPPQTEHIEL
Outline: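 Recombinant hCES1 (baculovirus/BTI insect cells), 0.02 unit/mL, in 0.1 M K/Na phosphate pH 7.4, 25 °C; compound (DMSO, 2% v/v final) preincubated 10 min, then 1 mM 4-nitrophenyl acetate added; 4-nitrophenol release read at 405 nm against enzyme-free blank. IC50 from eight concentrations (10^-12–10^-4 M) relative to inhibitor-free control.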

[7] = Cytotoxicity against human FetMSC cells assessed as reduction in cell viability after 72 hrs by MTT assay; assay type: cell-based
Outline: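 Human fetal MSC (bone-marrow fibroblast-like, nonimmortalized; ≤10–15 passages) grown in F12/DMEM with 10% FBS, 3 mM L-glutamine, penicillin/streptomycin. Seeded at 6×10^3 cells/well; after 24 h, medium replaced with compound at 100, 250, 500 μM for 72 h; controls 0.1% DMSO. MTT 0.5 mg/ml for 4 h, formazan dissolved in DMSO, read at 570 nm; control = 100%.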

[8] = Acute toxicity in ip dosed CD-1 mouse observed for 14 days; assay type: organism-based; conditions: in vivo, time 14 day
Outline: (§1)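 CD-1 mice given compound intraperitoneally in 2% (w/v) starch mucilage, three animals per dose group; lethality observed over 14 days; procedure based on OECD recommendations.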

[9] = Acute toxicity in CD-1 mouse assessed as effect on mouse death at 900 mg/kg, ip measured after 14 days; assay type: organism-based; conditions: in vivo, 336 h, time 14 day; outline: as §1

For `CCOC(=O)/C(=N\Nc1ccc(C)cc1)C(=O)C(F)(F)F`, the IC50 [1] was 0.00741 µM, the IC50 [2] was 7.32 µM and the IC50 [3] was 8.34 µM. The Activity [4] was 0.95, the IC50 [5] was 21.4 µM and the IC50 [6] was 0.00292 µM. The IC50 [7] was greater than 500 µM, the LD50 at 336 h [8] was 900 mg/kg and the Activity [9] was “Non-Toxic”.
